Source: PubChem (Broad Institute)
The list is not random: actives were taken first. Their share in the collection is about 3.5%.
PGC1a acetyl inh – inhibitors of PGC1a acetylation signal, primary screen, cell-based, U2OS, AlphaScreen, inhibitor mode; AlphaScreen anti-acetyl-lysine; with virally co-expressed GCN5 acetyltransferase; inhibition, % at 15.6 µM; 0.17% of 350,000 active; AID 651687, 2012;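 active means every replicate shows inhibition of at least 40%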
Ecoli rRNA inh – reduced GFP signal of wild-type E. coli, primary screen, bacterial rRNA inhibitor project, GFP/RFP fluorescence, OD600, single point; E. coli WT GFP vs humanized-ribosome RFP mutants, 24 h; active compounds read low; DMSO median 0, no signal -100; GFP signal change (wild-type ribosome), % (concentration not given with the values); 1.6% of 350,000 active; AID 720706, 2013;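 active means significant combined selectivity score with lowered wild-type GFP, culture density cut under 30%, mutant RFP and density less affected; inactive means any of these conditions unmet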
Env fusion inh – inhibitors of HIV-1 Env-driven cell-cell fusion, primary screen, HeLa-JRFL effector, CEM21 target cells, luciferase; inhibition, % at 12.3 µM; 1.1% of 360,000 active; AID 651610, 2012;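 active means mean replicate inhibition score of at least 50 and every replicate individually at or above 50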
FGF22 binding – binders of human FGF22 protein, primary screen, FGF22 synaptogenesis inhibitor project, biophysical, thermal shift, single point; Fibroblast growth factor 22 (Homo sapiens), Q9HCT0; recombinant FGF22 thermal shift, SYPRO orange fluorescence; percent of sucrose octasulfate shift, DMSO zero; activity (Tm shift, normalised), % at 9.99 µM; 1.5% of 340,000 active;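 active means mean Tm shift, scaled 0 neutral to 100 positive control, at about 1.3% or above, every replicate too, limit read from the data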
Target sequence (Q9HCT0 whole entry, looked up): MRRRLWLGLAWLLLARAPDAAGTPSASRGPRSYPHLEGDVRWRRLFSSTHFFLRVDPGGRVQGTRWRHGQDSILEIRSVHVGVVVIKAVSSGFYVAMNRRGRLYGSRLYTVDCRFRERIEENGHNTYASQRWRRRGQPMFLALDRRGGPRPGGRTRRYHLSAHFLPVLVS
ERAP1 HTS inh – human ERAP1 aminopeptidase inhibitors, primary screen, biochemical, single point, plate reader | Endoplasmic reticulum aminopeptidase 1 (Homo sapiens), Q9NZ08 | recombinant ERAP1, Leu-AMC fluorescence, 60 min | inhibition, % at 10.7 µM | 0.15% of 340,000 active;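 active means mean replicate inhibition of at least 30%, or all replicates individually reaching that 30% level; inactive means mean below 30% and not every replicate reaching it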
Cneo AK release – Cryptococcus neoformans cell lysis inducers, primary screen, AK release luminescence, single concentration; 0.2% of 360,000 active; C. neoformans lysis, adenylate kinase release luminescence, 4 h; normalised: neutral wells 0, clomiphene wells 100; lysis activity, % at 15 µM;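 active means mean lysis activity across replicates of at least 80%, whatever share of replicates individually reach that level; inactive means mean lysis activity below 80%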
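Signal: Adenylate kinase release luminescence | Assay system: Log-phase Cryptococcus neoformans yeast cells | Input: Cells at 5 × 10^6 per mL | Buffer or medium: Fresh YPD growth medium | Compound: Single dose | Schedule: Static 4 h at 37 °C with compound, 1 h detection | Controls: Clomiphene | Read-out: Luminescence rise reflecting yeast cell lysis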
Numbers stand for hits; ! = a repeat was not active; [ ] = another dose, or the depositor's remark.

COC(=O)C1=C(C)NC(=O)NC1c1ccccc1Cl (stereo unspecified) was read as PGC1a acetyl inh inactive, Ecoli rRNA inh inactive, Env fusion inh inactive, FGF22 binding inactive, ERAP1 HTS inh inactive and Cneo AK release inactive.
For C[C@H]1CCCCO[C@@H](CN(C)Cc2ccccc2)[C@@H](C)CN([C@@H](C)CO)C(=O)c2cc(NC(=O)Nc3ccc(F)cc3)ccc2O1 the results were PGC1a acetyl inh inactive, Ecoli rRNA inh inactive, Env fusion inh 69.5[16.7 µM], FGF22 binding inactive, ERAP1 HTS inh inactive and Cneo AK release inactive.
Screening C[C@@H]1CN([C@@H](C)CO)C(=O)c2cccc(NS(=O)(=O)c3ccc(F)cc3)c2O[C@@H]1CN(C)Cc1ccc(-c2ccccc2)cc1 returned PGC1a acetyl inh inactive, Ecoli rRNA inh inactive, Env fusion inh 75[16.7 µM], FGF22 binding inactive, ERAP1 HTS inh inactive and Cneo AK release inactive.
For Cc1ccc(NC(=O)c2ccc(CSc3ccccn3)cc2)c(O)c1 the results were Ecoli rRNA inh -35.8, Env fusion inh inactive, FGF22 binding inactive and ERAP1 HTS inh inactive.
Screening CCC(=O)NCCc1nc(-c2ccccc2)no1 returned PGC1a acetyl inh inactive, Ecoli rRNA inh inactive, Env fusion inh 60.2, FGF22 binding inactive, ERAP1 HTS inh inactive and Cneo AK release inactive.
Screening Cc1nc2cc(-c3ccccc3)sc2c(=O)n1N returned PGC1a acetyl inh inactive, Ecoli rRNA inh inactive, Env fusion inh 64, FGF22 binding inactive and ERAP1 HTS inh inactive.
Screening N#Cc1cccc(C#N)c1N1CCC(C#N)CC1 returned PGC1a acetyl inh inactive, Ecoli rRNA inh inactive, Env fusion inh inactive, FGF22 binding inactive and ERAP1 HTS inh inactive.
`O=C1C=CCCN1C(=O)/C=C/c1cccc(Br)c1` gave PGC1a acetyl inh 46, Env fusion inh inactive, FGF22 binding inactive, ERAP1 HTS inh inactive and Cneo AK release inactive.
For Cc1cc(NC(=O)c2ccc(S(=O)(=O)N(C)C)cc2)no1 the results were PGC1a acetyl inh inactive, Env fusion inh inactive and Cneo AK release inactive.
CC1=Nn2c(nnc2-c2cc(C)[nH]n2)SC1 was read as PGC1a acetyl inh inactive and Cneo AK release inactive.
Screening Cc1nn(Cc2c(F)c(F)c(F)c(F)c2F)c(C)c1NC(=O)c1cccc(COc2ccc(Cl)cc2)c1 returned PGC1a acetyl inh inactive, Env fusion inh 63 and Cneo AK release inactive.
Screening CCn1c(CC(=O)Nc2ccccc2C)nnc1SCC(=O)Nc1nncs1 returned PGC1a acetyl inh inactive, Ecoli rRNA inh inactive, Env fusion inh inactive, FGF22 binding inactive, ERAP1 HTS inh inactive and Cneo AK release inactive.
`COc1ccc2nc(NC(=O)c3ccccc3C(=O)O)sc2c1` gave Ecoli rRNA inh inactive, Env fusion inh inactive, FGF22 binding inactive, ERAP1 HTS inh inactive and Cneo AK release inactive.
`CCC1CCCCN1CCCNC(=O)Cn1cc2c(n1)-c1c(oc(C(=O)N3CCCC3)c1C)CC2` (stereo unspecified) gave PGC1a acetyl inh inactive, Ecoli rRNA inh inactive, Env fusion inh inactive, FGF22 binding inactive and ERAP1 HTS inh inactive.
`Cc1ccc(S(=O)(=O)Nc2ccc3c(c2)C(=O)N([C@H](C)CO)C[C@H](C)[C@@H](CN(C)Cc2ccccc2)O3)cc1` gave PGC1a acetyl inh inactive, Ecoli rRNA inh inactive, Env fusion inh inactive, FGF22 binding inactive, ERAP1 HTS inh inactive and Cneo AK release 100.2!.
For COc1ccccc1N1CCN(c2ccc3c(c2)S(=O)(=O)c2cccc(C(=O)NCC4CC4)c2C3=O)CC1 the results were PGC1a acetyl inh inactive, Ecoli rRNA inh inactive, Env fusion inh inactive, FGF22 binding inactive, ERAP1 HTS inh inactive and Cneo AK release inactive.
Screening COc1ccc(CN(C(=O)c2nsc(Cl)c2Cl)C(C(=O)NC2CCCC2)c2ccc(C)cc2)cc1 (stereo unspecified) returned Env fusion inh inactive, FGF22 binding inactive and ERAP1 HTS inh inactive.
For COCC(=O)Nc1ccc2c(c1)C(=O)N(C)C[C@H](OC)[C@@H](C)CN(C(=O)c1ccccc1)[C@@H](C)CO2 the results were PGC1a acetyl inh inactive, Ecoli rRNA inh inactive, Env fusion inh inactive, FGF22 binding inactive and Cneo AK release 95.1.
For CCCC1C(=O)Nc2ccccc2N1C(=O)c1ccc(C(C)(C)C)cc1 (stereo unspecified) the results were Ecoli rRNA inh inactive, Env fusion inh 62.2, FGF22 binding inactive, ERAP1 HTS inh inactive and Cneo AK release inactive.
O=C(CCC1CCN(Cc2ccccc2O)CC1)NC1CC1 was read as PGC1a acetyl inh inactive, Ecoli rRNA inh inactive, Env fusion inh inactive, FGF22 binding inactive, ERAP1 HTS inh inactive and Cneo AK release inactive.
`COc1ccc(S(=O)(=O)/N=C2/NC(=O)/C(=C\c3ccco3)S2)cc1` gave Env fusion inh inactive.
`Cc1cccc(Nc2nnc(-c3ccc(N4CCOCC4)c([N+](=O)[O-])c3)c3ccccc23)c1` gave PGC1a acetyl inh inactive, Ecoli rRNA inh -32, Env fusion inh inactive, FGF22 binding inactive, ERAP1 HTS inh inactive and Cneo AK release inactive.
For Cc1cc(N/N=C/c2cccc(F)c2)nc(NCc2ccccc2)n1 the results were Ecoli rRNA inh inactive, Env fusion inh inactive, FGF22 binding inactive and ERAP1 HTS inh inactive.
`CCOc1ccccc1NS(=O)(=O)c1ccc2[nH]c(=O)[nH]c2c1` gave Ecoli rRNA inh inactive, Env fusion inh inactive, FGF22 binding inactive, ERAP1 HTS inh inactive and Cneo AK release inactive.
For Cc1ccc(S(=O)(=O)N2CCN(C(=O)COC(=O)c3ncc(Cl)c(Cl)c3Cl)CC2)c(C)c1 the results were Ecoli rRNA inh -22.8, Env fusion inh inactive, FGF22 binding inactive, ERAP1 HTS inh inactive and Cneo AK release inactive.
`C[C@H](NC(=O)c1nc[nH]c1C(=O)N[C@@H](Cc1ccccc1)C(=O)OC(C)(C)C)C(=O)OC(C)(C)C` gave PGC1a acetyl inh inactive, Ecoli rRNA inh inactive, Env fusion inh inactive, FGF22 binding inactive, ERAP1 HTS inh inactive and Cneo AK release inactive.
For COc1ccc2c(c1)[C@H]1[C@H](CO2)[C@H](c2ccccc2)[C@]2(C)C(=O)Nc3cc(OC)c(OC)cc3C(=O)N12 the results were PGC1a acetyl inh inactive, Ecoli rRNA inh inactive, Env fusion inh 102.0, FGF22 binding inactive and Cneo AK release inactive.
`CC(C)(Cc1ccc(O)cc1)NC(=O)CC(=O)N/N=C/c1ccc([N+](=O)[O-])cc1` gave PGC1a acetyl inh inactive, Ecoli rRNA inh -17, Env fusion inh inactive, FGF22 binding inactive and ERAP1 HTS inh inactive.
For CCOc1ccc(/C=C2/SC(=S)N(C(C(=O)O)c3ccccc3)C2=O)cc1OCC (stereo unspecified) the results were PGC1a acetyl inh inactive, Ecoli rRNA inh inactive, Env fusion inh inactive, FGF22 binding 7.5 and ERAP1 HTS inh inactive.
`CC(=O)Nc1cccc(NC(=O)c2ccc(C(=O)Nc3cccc(NC(C)=O)c3)nc2)c1` gave Ecoli rRNA inh inactive, Env fusion inh inactive, FGF22 binding inactive and ERAP1 HTS inh inactive.
CC1(Cc2ccc(C(F)(F)F)o2)C(=O)Nc2cc(-c3ccc(F)cc3F)ccc21 (stereo unspecified) was read as Ecoli rRNA inh inactive, Env fusion inh 61.8, FGF22 binding inactive, ERAP1 HTS inh inactive and Cneo AK release inactive.
